The record followed here is ChEMBL document CHEMBL3526151, “Reversible disulfide formation of the glutamate carboxypeptidase II inhibitor E2072 results in prolonged systemic exposures in vivo” (Drug Metab Dispos, 2012).

The structures appear in SMILES notation.

A short description of data set [1]: Tmax in Sprague-Dawley rat at 10 mg/kg, iv by LC-MS/MS analysis. Format: ADME, organism-based. More on the design: dose 10 mg/kg, route intravenous. Conditions: in vivo.
In data set [2] the test system is Rattus norvegicus. Nature of the data set: Elimination half life in Sprague-Dawley rat at 10 mg/kg, iv by LC-MS/MS analysis. On the set-up: dose 10 mg/kg, route intravenous. It counts as ADME, organism-based. Conditions: in vivo. The gist of the method: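 Male Sprague-Dawley rats received a single IV dose of either 10 mg/kg parent drug (n = 6) or 5 mg/kg homodisulfide (n = 5), in 50 mM HEPES-buffered saline, pH 7.4. Blood was collected into NEM-containing heparinized tubes for up to 7 days. Parent drug and homodisulfide in plasma were quantified by LC-MS/MS. Terminal t1/2β was calculated as 0.693/λz.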

The nature of data set [3]: Cmax in Sprague-Dawley rat kidney at 10 mg/kg, po administered as single dose measured per gm of tissue by LC-MS/MS analysis. It counts as ADME, organism-based. More on the design: dose 10 mg/kg, route oral. The gist of the method: (§1)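 Male Sprague-Dawley rats were dosed orally with 10 mg/kg/day, either once or daily for 5 days; n = 4 per group. Blood was taken by cardiac puncture and liver, kidney, brain and sciatic nerve were collected at 0–8 h post-dose. Tissues were homogenized in PBS containing NEM at equal volume per gram. NEM-derivatized analyte was extracted with methanol and quantified by LC-MS/MS (1–5000 ng/ml). Cmax is the observed value.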

Data set [4] is described as follows: Cmax in Sprague-Dawley rat kidney at 10 mg/kg/day, po administered for 5 days measured per gm of tissue by LC-MS/MS analysis. Format: ADME, organism-based. More on the design: dose 10 mg/kg/day, route oral. An outline of the steps:
as §1

Data set [5] in a line: Phase 2 metabolic stability in rat liver microsomes assessed as compound remaining at 10 uM measured for 1 hr by LC-MS/MS analysis. It counts as ADME. The settings on record: read-out: Stability. An outline of the steps: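 Glucuronidation in liver microsomes of the named species, 0.5 mg/ml protein, compound at 10 μM final, in 50 mM Tris-HCl pH 7.5 with 8 mM MgCl2 and 25 μg/ml alamethicin. Preincubated at 37°C, then started with 2 mM UDPGA (final); cofactor-free controls run alongside. Duplicate reactions, sampled up to 1 h, quenched with cold acetonitrile plus internal standard; disappearance followed by LC-MS/MS.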

A short description of data set [6]: Phase 2 metabolic stability in dog liver microsomes assessed as compound remaining at 10 uM measured for 1 hr by LC-MS/MS analysis. It counts as ADME, Canis lupus familiaris. The settings on record: read-out: Stability. The gist of the method:
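For glucuronidation, compound was preincubated at 37°C in 50 mM Tris-HCl, pH 7.5, with 0.5 mg/ml liver microsomes, 8 mM MgCl2 and 25 µg/ml alamethicin. Reactions were started in duplicate with 2 mM UDPGA (final). Samples were taken up to 1 h, quenched with acetonitrile containing internal standard, and compound disappearance was measured by LC-MS/MS.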
In general terms: Liver microsomes are vesicles of endoplasmic reticulum, rich in cytochrome P450 enzymes.

Data set [7] can be described thus: Phase 2 metabolic stability in dog liver microsomes assessed as compound remaining at 10 uM measured for 1 hr by LC-MS/MS analysis in absence of cofactors. Format: ADME, Canis lupus familiaris. The settings on record: read-out: Stability. The gist of the method: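 Cofactor-free controls were run for each microsomal incubation: 0.5 mg/ml liver microsomes with 10 µM compound, omitting cofactors, so that cofactor-independent degradation could be measured. Samples were taken up to 1 h, quenched with acetonitrile containing internal standard, and the percent remaining was determined by LC-MS/MS.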

Data set [8] is described as follows: Cmax in Sprague-Dawley rat brain at 10 mg/kg/day, po administered for 5 days measured per gm of tissue by LC-MS/MS analysis. It counts as ADME, organism-based. On the set-up: dose 10 mg/kg/day, route oral. The gist of the method:
as §1

Data set [9] deals with Rattus norvegicus. The data set is described as follows: Analgesic activity in Sprague-Dawley rat chronic constriction injury model assessed as change in paw withdrawal latency at 10 mg/kg/day, po measured 7 days after drug treatment cessation (reference value: -2.68 +/-0.43 s). It counts as functional.
A short description of data set [10]: Cmax in Sprague-Dawley rat at 0.1 mg/kg, po administered via gavage measured under fasted conditions by LC-MS/MS analysis. It counts as ADME, organism-based. Conditions: in vivo. More on the design: dose 0.1 mg/kg, route oral. The gist of the method: (§2)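 Fasted male Sprague-Dawley rats (280–330 g) received 0.1, 1, 10 or 30 mg/kg by oral gavage in 50 mM HEPES buffered saline, pH 7.4. Blood drawn at 0.25–24 h into heparin/NEM tubes; plasma analyzed by LC-MS/MS. Cmax taken as observed. AUC by linear trapezoidal rule with extrapolation by λz. Cl/F and Vd/F reported. Mean ± S.D., n = 4–9.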

The test system of data set [11] is Rattus norvegicus. Nature of the data set: Apparent oral clearance in Sprague-Dawley rat at 0.1 mg/kg, po administered via gavage measured under fasted conditions by LC-MS/MS analysis. Conditions: in vivo. More on the design: dose 0.1 mg/kg, route oral. Format: ADME, organism-based. An outline of the steps:
as §2

Data set [12] in a line: Tmax in Sprague-Dawley rat at 1 mg/kg, po administered via gavage measured under fasted conditions by LC-MS/MS analysis. Format: ADME, organism-based. The settings on record: in vivo. On the set-up: dose 1 mg/kg, route oral. An outline of the steps: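 Jugular-cannulated male Sprague-Dawley rats, 280–330 g, fasted overnight to 4 h post-dose. Single dose in 50 mM HEPES-buffered saline pH 7.4, by oral gavage or as tail-vein i.v. bolus. Blood into heparin/NEM tubes at 0–24 h. Plasma measured by LC-MS/MS; noncompartmental analysis; Tmax observed; Vd = dose/(AUCinf·λz).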

Data set [13] in a line: AUC(0 to last) in Sprague-Dawley rat at 1 mg/kg, po administered via gavage measured under fasted conditions by LC-MS/MS analysis. Format: ADME, organism-based. More on the design: time 0 - last, dose 1 mg/kg, route oral. Conditions: plasma. An outline of the steps:
as §2

Data set [14] relates to Rattus norvegicus. The data set is described as follows: Clearance in Sprague-Dawley rat at 10 mg/kg, iv administered as bolus injection measured under fasted conditions by LC-MS/MS analysis. Format: ADME, organism-based. More on the design: dose 10 mg/kg, route intravenous. The settings on record: in vivo. An outline of the steps:
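Male Sprague-Dawley rats (280–330 g), jugular vein cannulated, fasted overnight until 4 h post-dose. Single tail-vein bolus of 0.1, 1, 10 or 30 mg/kg in 50 mM HEPES buffered saline, pH 7.4. Blood drawn 0–24 h into heparin tubes containing NEM. Plasma quantified by LC-MS/MS after NEM derivatization. Noncompartmental analysis: AUClast by linear trapezoidal rule, Cl = dose/AUC0-∞. Mean ± S.D., n = 4–9.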

Data set [15] is described as follows: Cmax in Sprague-Dawley rat at 10 mg/kg, po administered via gavage measured under fed conditions by LC-MS/MS analysis. It counts as ADME, organism-based. Conditions: in vivo. On the set-up: dose 10 mg/kg, route oral. The gist of the method: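 Nonfasted male Sprague-Dawley rats given a single 10 mg/kg oral dose in 50 mM HEPES buffered saline, pH 7.4. Plasma collected 0.25–24 h into heparin/NEM tubes and assayed by LC-MS/MS. Noncompartmental parameters derived, including Cl/F and Vd/F. Mean ± S.D., n = 6–9.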

A short description of data set [16]: Drug recovery in cynomolgus monkey serum protein binding experiment. Conditions: in vitro.

For the compound `O=C(O)c1cccc(-c2cccc(CCS)c2C(=O)O)c1`, the Tmax (usually the time from dosing to the highest level) came out at 6.6 min in data set [1] and 34.8 min in [12]. Moreover, in the data set on Rattus norvegicus [2], the “beta t1/2” value amounted to 105 h. Besides, the Cmax (as a rule, the peak of the concentration-time curve) in data set [3] was found to be 405 ng/g; in data set [4], 388 ng/g; in data set [8], 32.4 ng/g; in data set [10], 62.6 ng/mL; in [15] it was 16200 ng/mL. Also, the remaining at 1 h, 10 µM in [5], in [6] and in data set [7] was more than 90% each time. Moreover, the Time with Rattus norvegicus [9] is on record as -1.53 s. In addition, in the data set on Rattus norvegicus [11], the CL/F (in general, the apparent clearance, not corrected for the fraction that reaches the circulation) worked out at 8.5 mL/min/kg. Further, the AUC(0-t) (usually exposure summed from dosing to a finite time, without extrapolation to infinity) in [13] worked out at 2610 ng·h/mL. In the data set on Rattus norvegicus [14], this compound displayed a CL of 4.5 mL/min/kg. In addition, the Drug recovery in data set [16] stood at 80%.
